# Source: PubChem
# CHO parental Ca: counter-screen: ATP calcium response change in parental CHO cells | parental CHO-K1, ATP-induced calcium, Fluo-8 fluorescence | actives 0.63% (n = 330,000) | inhibition, % at 5.6 µM;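 active = inhibition above that plate's mean sample inhibition plus 3 SD, cut at about 26% in these data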;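 note: 0% = ATP-challenged DMSO wells and 100% = DMSO wells without ATP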
#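 Measured by: calcium-sensitive Fluo-8 fluorescence / Test system: CHO parental line / Controls: ATP-challenged DMSO wells low, unchallenged DMSO wells high / Measure: % inhibition / Compound: single nominal dose of 5.6 µM per compound / Replicates: single well per compound, no replicates / Reagent: ATP as calcium-mobilizing challenge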
# GPR7 antag: human neuropeptides B/W receptor 1 antagonism. actives 1.1% (n = 290,000). GPR7-expressing cells, fluorescence antagonist assay. inhibition, % at 4.4 µM. P48145; in the data active = inhibition above about 16%, passing the limit was not always enough;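 note: cells stimulated with the agonist NPW; 0% = agonist with vehicle and 100% = vehicle without agonist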
# OX1R antag-1: blocks the human orexin 1 receptor | inhibition, % at 6.6 µM | OX1R-expressing cells, FRET antagonist read-out | O43613 | actives 1.8% (n = 330,000); in the data active = inhibition mostly above about 38%, no sharp cut-off; inactive = mostly below about 40%;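 note: 0% = agonist challenge alone and 100% = reference antagonist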
# Target sequence (O43613 whole entry, looked up): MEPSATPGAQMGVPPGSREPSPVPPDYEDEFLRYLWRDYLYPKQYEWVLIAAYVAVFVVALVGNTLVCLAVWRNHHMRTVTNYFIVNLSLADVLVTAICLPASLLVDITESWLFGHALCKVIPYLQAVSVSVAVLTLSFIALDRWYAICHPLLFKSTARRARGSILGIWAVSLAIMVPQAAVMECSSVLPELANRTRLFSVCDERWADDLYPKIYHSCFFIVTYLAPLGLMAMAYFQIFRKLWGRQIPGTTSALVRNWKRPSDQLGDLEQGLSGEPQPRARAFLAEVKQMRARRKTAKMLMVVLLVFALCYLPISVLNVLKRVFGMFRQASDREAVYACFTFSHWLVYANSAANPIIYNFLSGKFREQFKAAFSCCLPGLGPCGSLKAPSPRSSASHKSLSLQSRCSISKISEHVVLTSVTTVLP
# TAAR1 ag: human TAAR1 agonism; Q96RJ0; CHO RD-HGA16 TAAR1, Fluo-8 calcium fluorescence; vehicle wells 0%, saturating PEA agonist 100%; activation, % at 3 µM; actives 0.99% (n = 360,000); AID 624467;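 active = activation above the mean activation of all test compounds in the run plus 3 SD, cut at about 38% in these data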
#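 System: CHO-derived RD-HGA16 cells with stable Gα16 and human TAAR1. Times: 17-24 h plating, Fluo-8 75 min 37 °C, 30 min RT. Measured by: calcium-sensitive Fluo-8 signal, excitation 470-495, emission 515-575 nm. Read-out basis: % activation relative to PEA EC100 response. Control set: DMSO and PEA EC100. Repeats: no replicates (n 1).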
# TAAR1 antagonist: antagonists of human TAAR1; Q96RJ0; CHO RD-HGA16 TAAR1, Fluo-8 calcium fluorescence, antagonist; inhibition, % at 3 µM; actives 1.5% (n = 360,000); AID 624466;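 active = inhibition above a per-plate cutoff, the mean inhibition of test compounds on that plate plus 3 SD, cut at about 49% in these data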;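 note: 0% = DMSO plus EC80 beta-PEA response and 100% = DMSO alone without agonist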
#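 Assay system: RD-HGA16 CHO cells with stable hTAAR1 and Gα16 / Reagent: EC80 β-phenethylamine stimulus / Doses: 3 µM, single point / Timing: dye loading 75 min at 37 °C, then 30 min room temperature / Measured by: Fluo-8 intracellular calcium dye fluorescence, real-time kinetic reads / Controls: vehicle wells and EC80 agonist wells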
# OX1R antag-2: blocks the human orexin 1 receptor; O43613; CHO/OX1R cells, Fluo-8 calcium fluorescence, orexin A; inhibition, % at 5 µM; actives 0.43% (n = 330,000); AID 434989;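 active = inhibition above its plate's threshold, mean inhibition of all tested compounds on the plate plus 3 SD, cut at about 37% in these data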;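 note: 0% = orexin A challenge wells and 100% = SB-334867-A antagonist wells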
# OX1R HTRF confirm: OX1R (human) antagonism, HTRF confirmed. shares compounds with OX1R antag-1. actives 49% (n = 1,800). inhibition, % at 6.6 µM. OX1R-expressing cells, HTRF antagonist assay; in the data active = inhibition above about 55%;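 note: CHO cells expressing OX1R stimulated with orexin A at about EC80; 0% = agonist challenge alone and 100% = reference antagonist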
# CHO-K1 HTRF: signal in parental CHO-K1 cells, OX1R antagonist counter-screen; inhibition, % at 6.6 µM; actives 48% (n = 1,800); HTRF counterscreen; shares compounds with OX1R antag-1; in the data active = inhibition above about 17%;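 note: 0% = agonist challenge with vehicle and 100% = vehicle alone without agonist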
# Numbers without * were called inactive; nt = no result shown. Most compounds without a hit are left out; they make up all but 4.6% or so of the library.
SMILES,CHO parental Ca,GPR7 antag,OX1R antag-1,TAAR1 ag,TAAR1 antagonist,OX1R antag-2,OX1R HTRF confirm,CHO-K1 HTRF
O=C(Cc1n[nH]c(=O)c2ccccc12)OCC(=O)c1ccc(F)cc1,-10,nt,20,2,-21,-25,nt,nt
Cc1nc2c(ccc3nc(NC(=O)Cc4ccccc4)sc32)s1,-18,-7,77*,-3,-2,5,89*,3
COCCNC(=O)C(c1ccc(Cl)cc1)N(Cc1ccco1)C(=O)CCC(=O)Nc1ccccn1 (stereo not given),-16,-3,82*,1,-3,9,58*,3
COc1ccc(CC(=O)NCc2nnc(SCC(=O)Nc3ccccc3)n2C)cc1,-7,-12,14,1,-4,-4,nt,nt
O=C(NNc1c2ccccc2nc2ccccc12)c1ccc(O)cc1O,-11,-1,102*,15,61*,0,84*,20*
COc1ccc(/C=C/C(=O)OC(C)CN2CCCCC2)cc1 (stereo not given),-16,-9,-4,2,-4,-21,nt,nt
COc1ccc(CC(=O)NCc2nnc(SCC(=O)Nc3cccc(F)c3)n2C)cc1,-8,3,92*,-1,-2,-8,17,-12
CCCCNc1ccc2nsnc2c1[N+](=O)[O-],1,-12,120*,3,-14,-10,59*,90*
CCN(CC)c1ccc(/C=N/NC(=O)c2ccoc2C)c(O)c1,-22,2,85*,5,-7,4,91*,14
O=C(COC(=O)COc1cccc(Br)c1)Nc1c(Cl)cccc1Cl,-3,-3,13,12,-2,-9,nt,nt
CC(C)(CO)N=C1NS(=O)(=O)c2cc([N+](=O)[O-])ccc21,-2,-9,99*,0,15,-10,56*,63*
Cc1nc2nc(C)c(CCC(=O)NC(C)c3ccc4c(c3)OCCO4)c(C)n2n1 (stereo not given),9,-5,12,2,-11,-6,nt,nt
CC/C(C)=N/NC(=O)c1[nH]c2ccc(C)cc2c1-c1ccccc1,-21,-1,93*,-1,-13,-27,16,0
COc1ccc(NC(=O)COC(=O)c2ccc(S(=O)(=O)N(C)c3ccccc3OC)cc2)cc1,nt,nt,nt,3,35,nt,nt,nt
CSc1nc2ccc(NC(=O)c3cc4ccccc4o3)cc2s1,-14,-13,84*,0,0,9,91*,13
N#Cc1ccc(CN2CCN(C(=O)c3ccc(S(=O)(=O)NCc4ccco4)cc3)CC2)cc1,-25,nt,4,4,22,-12,nt,nt
COc1ccc(C(C(=O)NC2CCCCC2)N2CCC3(CC2)OCCO3)cc1 (stereo not given),0,-10,89*,9,3,-3,14,2
CC(=O)c1nnn(-c2ccc([N+](=O)[O-])cc2C)c1C,-16,7,162*,3,2,-16,27,40*
CCOc1ccccc1OCCCOc1ccc([N+](=O)[O-])cc1Cl,14,-11,29,8,30,-5,nt,nt
Cc1ccc2c(ccc[n+]2CC(=O)c2ccccc2)c1,-8,1,84*,4,-6,-15,39,40*
CC(=O)c1cccc(N(CC(=O)NC2CCCC2)C(=O)c2ccc(C)s2)c1,-10,0,9,1,1,-17,nt,nt
O=C(Nc1ccc2nc(-c3ccccc3)oc2c1)c1ccco1,-2,-11,94*,9,12,12,85*,12
Nc1nnc(/C=C/c2ccccc2Cl)s1,-10,-10,18,1,5,-11,nt,nt
COCCN(C(=O)Cc1coc2cc(C)c(C)cc12)c1c(N)n(Cc2ccccc2)c(=O)[nH]c1=O,-13,nt,11,1,-10,-23,nt,nt
CCCCn1c(SCc2nc(N)nc(N3CCCCC3)n2)nc2c1c(=O)n(C)c(=O)n2C,-5,-6,4,0,5,3,nt,nt
SMILES,CHO parental Ca,GPR7 antag,OX1R antag-1,TAAR1 ag,TAAR1 antagonist,OX1R antag-2,OX1R HTRF confirm,CHO-K1 HTRF
CCCS(=O)(=O)N1CCN(c2cc3c(cc2[N+](=O)[O-])n(C)c(=O)n3C)CC1,2,-8,78*,8,11,-5,33,49*
COc1ccc(CCNC(=O)c2cc3c(=O)n4cccc(C)c4nc3n(CCCN3CCOCC3)c2=N)cc1,-16,-8,23,0,5,-18,nt,nt
COc1ccc(-c2nc3cc([N+](=O)[O-])ccc3o2)cc1,-11,3,4,1,-18,5,nt,nt
CC1(c2ccccc2)NC(=O)N(CC(=O)Nc2ccc(S(=O)(=O)Nc3ncccn3)cc2)C1=O (stereo not given),0,nt,6,0,-7,-8,nt,nt
Cc1ccc(S(=O)(=O)N(CC(=O)N2CCC(C)CC2)Cc2ccccc2F)cc1,11,0,17,12,15,-9,nt,nt
CN(C)C(=O)c1ccc2c(c1[N+](=O)[O-])C(=O)c1ccccc1C2=O,-6,-7,93*,3,-1,-9,58*,55*
CCOC(=O)c1sc(N)c(C(=O)OC)c1C,-8,19,17,1,-15,0,nt,nt
CN(C)c1ccc(NC(=O)CCCCCn2nnc3ccccc3c2=O)cc1,-8,-3,4,5,-8,8,nt,nt
COc1ccc(C(C(=O)NC2CCCC2)N(CCCO)C(=O)c2snc(C(N)=O)c2N)cc1 (stereo not given),-18,-6,121*,3,9,-21,20,-3
CCOC(=O)Cc1csc(NC(=O)CSc2nnnn2-c2ccc(CC)cc2)n1,22,-8,20,1,5,-22,nt,nt
O=S(=O)(c1ccc(F)cc1)N1CCCc2nc(-c3ccc(Br)cc3)ccc21,nt,nt,nt,-1,-15,nt,nt,nt
Cc1cc(C)cc(NC(=O)c2cccc3c2C(=O)N(C2CCCCC2)C3)c1,-15,-6,4,nt,nt,-18,nt,nt
CCCCn1c(N)c(N(CC)C(=O)c2ccc3c(c2)S(=O)(=O)c2ccccc2C3=O)c(=O)[nH]c1=O,-2,-15,85*,4,-14,-3,23,18*
CNC(=O)c1cc2c(=O)n3cc(C)ccc3nc2n(C(C)C)c1=N,7,-10,145*,0,2,-21,52,71*
CC(=O)Nc1ccc2oc(-c3ccccc3Br)nc2c1,-10,1,78*,4,14,3,42,0
Cn1c(Cn2c(=O)sc3ccccc32)nnc1SCc1cccc(F)c1,-13,-8,8,0,-11,-15,nt,nt
